These results are taken from ChEMBL document CHEMBL1649286, “ACHN-490, a neoglycoside with potent in vitro activity against multidrug-resistant Klebsiella pneumoniae isolates” (2009).

Values after ≈ are worked out from the molar mass of the structure shown. Where only a bound is given, the exact number is not on record here.

As usually defined, the MIC50 is the lowest concentration that inhibits either 50% of growth or 50% of the strains tested, depending on the study. By MIC90 is commonly meant the lowest concentration that inhibits either 90% of growth or 90% of the strains tested, depending on the study. What is called MIC is the lowest concentration found to suppress growth. Low values mean inhibition by little substance, high ones a need for much substance.

Common to all, as to type: functional
The test system of assay [1] is Klebsiella pneumoniae. The assay is described as follows: Antimicrobial activity against multidrug-resistant Klebsiella pneumoniae isolates by microdilution method. The gist of the method:
(§1)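 Broth microdilution MICs following CLSI, in cation-adjusted Mueller-Hinton broth, using custom-made panels that include piperacillin-tazobactam. Tested against 102 multidrug-resistant clinical Klebsiella pneumoniae isolates, a subset of 25 of which produce KPC carbapenemase. Cephalosporin-clavulanate combinations use clavulanate at a constant 4 mg/liter. Susceptible and resistant categories are assigned by CLSI criteria.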
(In general: Dilution methods test growth across graded concentrations, often in twofold steps.)

The test system of assay [2] is Klebsiella pneumoniae. The assay is described as follows: Antimicrobial activity against beta lactamase KPC-producing Klebsiella pneumoniae isolates by microdilution method. The gist of the method:
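Broth microdilution MICs following CLSI, in cation-adjusted Mueller-Hinton broth, using custom-made panels that include piperacillin-tazobactam. Cephalosporin-clavulanate combinations use clavulanate at a constant 4 mg/liter. Susceptible and resistant categories are assigned by CLSI criteria.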

The subject of assay [3] is Klebsiella pneumoniae. The assay is described as follows: Antimicrobial activity against Klebsiella pneumoniae ATCC 700603 by microdilution method.
Assay [4] has as its system Pseudomonas aeruginosa. Kind of assay: Antimicrobial activity against Pseudomonas aeruginosa ATCC 27853 by microdilution method.
For assay [5], the system named is Escherichia coli. The assay is described as follows: Antimicrobial activity against Escherichia coli ATCC 25922 by microdilution method.
For assay [6], the system named is Klebsiella pneumoniae. Kind of assay: Antimicrobial activity against multidrug-resistant Klebsiella pneumoniae isolates assessed as resistance isolates by microdilution method. In short, it runs like this:
as §1

In assay [7] the test system is Klebsiella pneumoniae. Kind of assay: Antimicrobial activity against beta lactamase KPC-producing Klebsiella pneumoniae isolates assessed as susceptible isolates by microdilution method. In short, it runs like this: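 Broth microdilution in cation-adjusted Mueller-Hinton broth following CLSI criteria, using customized panels that included piperacillin-tazobactam. MICs were read as the endpoint, and susceptibility was categorized by CLSI criteria.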

Assay [8] has as its system Klebsiella pneumoniae. Kind of assay: Antimicrobial activity against beta lactamase KPC-producing Klebsiella pneumoniae isolates assessed as resistance isolates by microdilution method. The gist of the method:
as §1

Assay [9] relates to Klebsiella pneumoniae. The assay is described as follows: Antimicrobial activity against multidrug-resistant Klebsiella pneumoniae isolates assessed as susceptible isolates by microdilution method. In short, it runs like this:
as §1

Assay [10] deals with Klebsiella pneumoniae. The assay is described as follows: Antimicrobial activity against beta lactamase KPC-producing Klebsiella pneumoniae isolates by microdilution method in presence of beta-lactamase inhibitor Tazobactam. The gist of the method: (§2)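 Broth microdilution in cation-adjusted Mueller-Hinton broth following CLSI criteria, using customized panels that included piperacillin-tazobactam. The 25 clinical KPC-producing K. pneumoniae isolates belong to a set of 102 multidrug-resistant strains. MICs were read as the endpoint, and susceptibility was categorized by CLSI criteria.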

In assay [11] the test system is Klebsiella pneumoniae. The assay is described as follows: Antimicrobial activity against multidrug-resistant Klebsiella pneumoniae isolates assessed as susceptible isolates by microdilution method in presence of beta-lactamase inhibitor Tazobactam. In short, it runs like this: as §1
In assay [12] the test system is Klebsiella pneumoniae. Kind of assay: Antimicrobial activity against beta lactamase KPC-producing Klebsiella pneumoniae isolates assessed as susceptible isolates by microdilution method in presence of beta-lactamase inhibitor Tazobactam. The gist of the method: as §2

With `NC[C@@H]1O[C@H](O[C@H]2[C@@H](O)[C@H](O[C@@H]3[C@@H](O)[C@H](N)C[C@H](N)[C@H]3O[C@H]3O[C@H](CN)[C@@H](O)[C@H](O)[C@H]3N)O[C@@H]2CO)[C@H](N)[C@@H](O)[C@@H]1O` [FRAMYCETIN], in [1], the MIC50 was 2 µg/mL (≈ 3.25 µM) and the MIC90 worked out at 32 µg/mL (≈ 52.1 µM). Moreover, in [2], the MIC50 stood at 2 µg/mL (≈ 3.25 µM) and the MIC90 turned out to be 32 µg/mL (≈ 52.1 µM).

On to `CN[C@@H]1[C@@H](O)[C@@H](O[C@@H]2[C@@H](O)[C@H](O[C@H]3OC(CNCCO)=CC[C@H]3N)[C@@H](N)C[C@H]2NC(=O)[C@@H](O)CCN)OC[C@]1(C)O` [PLAZOMICIN], for which the MIC in assay [3] came to 0.25 µg/mL (≈ 0.422 µM); in assay [4] it was 4 µg/mL (≈ 6.75 µM); in [5] it was 0.5 µg/mL (≈ 0.844 µM). Besides, the MIC50 in assay [1] and in assay [2] was 0.5 µg/mL (≈ 0.844 µM) in each case. The MIC90 in assay [1] and in [2] was 1 µg/mL (≈ 1.69 µM) each time.

For `NC[C@H]1O[C@H](O[C@H]2[C@H](O)[C@@H](O[C@H]3O[C@H](CO)[C@@H](O)[C@H](N)[C@H]3O)[C@H](N)C[C@@H]2N)[C@H](N)C[C@@H]1O` [TOBRAMYCIN], the Activity is recorded as 76.5% in [6], 8% in assay [7], 92% in [8] and 10.8% in assay [9]. For the same molecule, the MIC50 in [1] and in assay [2] was 32 µg/mL (≈ 68.4 µM) throughout. In addition, the MIC90 in assay [2] is at least 64 µg/mL.

Turning to `CN(C)c1cc(NC(=O)CNC(C)(C)C)c(O)c2c1C[C@H]1C[C@H]3[C@H](N(C)C)C(O)=C(C(N)=O)C(=O)[C@@]3(O)C(O)=C1C2=O` [TIGECYCLINE], the MIC50 in [1] and in assay [2] was 1 µg/mL (≈ 1.71 µM) each time. The MIC90 in assay [1] and in assay [2] was 2 µg/mL (≈ 3.41 µM) each time. For the same molecule, the Activity in assay [7] is listed as 96%; in assay [9], 90.2%.

On to GENTAMICIN, for which the Activity in [6] amounted to 39.2%; in assay [7] it was 44%; in assay [8], 12%; in assay [9], 25.5%. In addition, the MIC50 in [1] and in assay [2] was 8 µg/mL throughout. Also, the MIC90 was over 64 µg/mL in assay [1] and 16 µg/mL in [2].

Regarding `NCC[C@H](O)C(=O)N[C@@H]1C[C@H](N)[C@@H](O[C@H]2O[C@H](CN)CC[C@H]2N)[C@H](O)[C@H]1O[C@H]1O[C@H](CO)[C@@H](O)[C@H](N)[C@H]1O` [ARBEKACIN], in [1], the MIC50 was determined as 4 µg/mL (≈ 7.24 µM) and the MIC90 came out at 16 µg/mL (≈ 29 µM). In addition, in assay [2], the MIC50 was determined as 8 µg/mL (≈ 14.5 µM) and the MIC90 was found to be 16 µg/mL (≈ 29 µM).

`CCN1CCN(C(=O)N[C@@H](C(=O)N[C@@H]2C(=O)N3[C@@H]2SC(C)(C)[C@@H]3C(=O)O)c2ccccc2)C(=O)C1=O` [PIPERACILLIN]: in assay [10], the MIC50 is over 64 µg/mL and the MIC90 was over 64 µg/mL. The Activity in assay [11] is given as 38.2%. Further, the Activity in assay [12] is 0%.

For `C[C@@H](O)[C@H]1C(=O)N2C(C(=O)O)=C(SCCNC=N)C[C@H]12` [IMIPENEM ANHYDROUS], the MIC50 amounted to 0.5 µg/mL (≈ 1.67 µM) in assay [1] and 8 µg/mL (≈ 26.7 µM) in assay [2]. In addition, the results for the MIC90 in assay [1] and in assay [2] were 8 µg/mL (≈ 26.7 µM) and over 16 µg/mL, respectively. For the same molecule, the values for the Activity in [7] and in [9] were 12% and 75.5%, respectively.

In the case of `NCC[C@H](O)C(=O)N[C@@H]1C[C@H](N)[C@@H](O[C@H]2O[C@H](CN)[C@@H](O)[C@H](O)[C@H]2O)[C@H](O)[C@H]1O[C@H]1O[C@H](CO)[C@@H](O)[C@H](N)[C@H]1O` [AMIKACIN], the Activity in [6] was 4.9%; in assay [7], 48%; in assay [8], 0%; in assay [9], 78.4%. In addition, the MIC50 was 2 µg/mL (≈ 3.42 µM) in [1] and 32 µg/mL (≈ 54.6 µM) in assay [2]. Also, the MIC90 in assay [1] and in [2] was 32 µg/mL (≈ 54.6 µM) throughout.

Turning to `CC(C)(O/N=C(\C(=O)N[C@@H]1C(=O)N2C(C(=O)[O-])=C(C[n+]3ccccc3)CS[C@H]12)c1csc(N)n1)C(=O)O` [CEFTAZIDIME], the MIC50 in assay [1] and in assay [2] was over 32 µg/mL throughout. The MIC90 in assay [1] and in assay [2] was over 32 µg/mL each time. Also, the Activity in assay [7] is recorded as 0%; in assay [9], 9.8%.
